Consider 23 molecules from ChEMBL document CHEMBL3352013, “The design and synthesis of potent and selective inhibitors of Trypanosoma brucei glycogen synthase kinase 3 for the treatment of human african trypanosomiasis” (J Med Chem, 2014).

As a reminder, the IC50 is the concentration that gives 50% inhibition. Read a low IC50 as higher potency. One may read the EC50 as the concentration that produces a half-maximal response.

Experiment [1] is described as follows: Inhibition of Trypanosoma brucei GSK3 using biotinylated GSP2 substrate by flashplate assay. A digest of the protocol:
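Radiometric Flashplate assay: 2.5 nM TbGSK3 short, 1 μM biotinylated GSP2, 1 μM ATP plus [γ-33P]-ATP. 10-point titration 30 μM to 0.3 nM final, 1% DMSO. IC50 averaged over two or more experiments; standard GW8510 used for reproducibility (MSR).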

The target of another experiment is CDK2/Cyclin A2 (Homo sapiens, UniProt P24941). In words: Inhibition of human CDK2/cyclin A using Biotin-C6-PKTPKKAKKL substrate. Type of experiment: protein-complex assay.
Experiment [2] in a line: Selectivity ratio, ratio of IC50 for human GSK3 to IC50 Trypanosoma brucei GSK3.
Experiment [3] concerns the target Glycogen synthase kinase-3 (Homo sapiens, UniProt P49840+P49841). In words: Inhibition of human GSK3 using biotinylated GSP2 substrate by flashplate assay. Type of experiment: protein assay.
Experiment [4] has as its system Trypanosoma brucei brucei. In words: Trypanocidal activity against bloodstream stage of Trypanosoma brucei brucei assessed as inhibition of proliferation after 72 hrs. Type of experiment: functional, organism-based. Put shortly:
(§1)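 Resazurin viability assay: 2 × 10³ cells/well (MRC5 in MEM + 10% FBS; bloodstream-form T. b. brucei in appropriate medium), compounds 50 μM to 0.5 nM, 37 °C, 5% CO₂ for 69 h, then resazurin 50 μM final for further 4 h; fluorescence read. Concentration giving 50% growth inhibition over 72 h; average of two or more experiments.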

The nature of experiment [5]: Selectivity ratio, ratio of IC50 for human CDK2/cyclin A to IC50 for Trypanosoma brucei GSK3.
Another experiment deals with MRC5. In words: Cytotoxicity against human MRC5 cells assessed as growth inhibition after 72 hrs. Type of experiment: cell-based. The settings on record: MRC5, 72 h. Put shortly:
as §1

In the case of `COc1cccc(OC)c1C(=O)Nc1c[nH]nc1C(=O)NC1CCN(Cc2ccccc2)C1` (stereo unspecified), the concentration for half-maximal inhibition (IC50) in experiment [1] is 0.008 µM; on CDK2/Cyclin A2 it was > 10 µM; in experiment [3] it was 0.08 µM. The Ratio IC50 was 10 in experiment [2] and > 1300 in experiment [5]. In addition, the EC50 in experiment [4] was 8.9 µM; in the experiment with MRC5, 38 µM.
Take `CO[C@H]1CC[C@H](NC(=O)c2n[nH]cc2NC(=O)C2CCOCC2)CC1`: the results for the IC50 (in experiment [1]; on CDK2/Cyclin A2; in experiment [3]) were 0.69 µM, 0.38 µM and 0.008 µM, respectively. Also, the Ratio IC50 in experiment [2] was found to be 0.0012; in experiment [5], 0.55. Moreover, the EC50 in experiment [4] is 32 µM; in the experiment with MRC5 it was > 50 µM.
For the molecule `CCc1ccccc1C(=O)Nc1c[nH]nc1C(=O)N[C@H]1CC[C@H](OC)CC1`, the concentration for half-maximal inhibition (IC50) turned out to be 0.053 µM in experiment [1], 0.07 µM against CDK2/Cyclin A2 and 0.02 µM in experiment [3]. Besides, the Ratio IC50 came to 0.38 in experiment [2] and 1.3 in experiment [5]. For the same molecule, the EC50 amounted to 2.8 µM in experiment [4] and 3.4 µM in the experiment on MRC5.
With `COc1cccc(OC)c1C(=O)Nc1c[nH]nc1C(=O)NN1CCOCC1`, the IC50 in experiment [1] was 0.081 µM; at CDK2/Cyclin A2, > 10 µM; in experiment [3] it was 0.45 µM. The Ratio IC50 in experiment [2] was 5.6; in experiment [5], > 120. For the same molecule, the concentration giving a half-maximal response (EC50) in experiment [4] was 50 µM; in the experiment with MRC5, > 50 µM.
As for `CO[C@H]1CC[C@H](NC(=O)c2n[nH]cc2NC(=O)c2c(C)nc3ccccn23)CC1`, the half-maximal inhibitory concentration (IC50) in experiment [1] was 0.1 µM; at CDK2/Cyclin A2, 2.2 µM; in experiment [3], 0.042 µM. Besides, the Ratio IC50 in experiment [2] turned out to be 0.42; in experiment [5], 22. Besides, the EC50 was 2.9 µM in experiment [4] and 34 µM with MRC5.
Turning to `CO[C@H]1CC[C@H](NC(=O)c2n[nH]cc2NC(=O)Cc2ccccc2F)CC1`, the IC50 in experiment [1] was determined as 0.39 µM; against CDK2/Cyclin A2, 0.82 µM; in experiment [3], 0.14 µM. The Ratio IC50 in experiment [2] was 0.35; in experiment [5], 2.1. The results for the concentration giving a half-maximal response (EC50) (in experiment [4]; in the experiment with MRC5) were 23 µM and > 50 µM, respectively.
`COc1cccc(OC)c1C(=O)Nc1c[nH]nc1C(=O)Nc1ccccn1`: the IC50 in experiment [1] was 0.32 µM; against CDK2/Cyclin A2 it was > 10 µM; in experiment [3], 0.94 µM. For the same molecule, the Ratio IC50 in experiment [2] was 2.9; in experiment [5], > 31. Further, the concentration for a half-maximal effect (EC50) (in experiment [4]; in the experiment on MRC5) was > 50 µM each time.
With `COc1cccc(OC)c1C(=O)Nc1c[nH]nc1C(=O)NC1CCCCCC1`, the values for the IC50 (in experiment [1]; against CDK2/Cyclin A2; in experiment [3]) were 0.001 µM, 2 µM and 0.02 µM, respectively. In addition, the values for the Ratio IC50 in experiment [2] and in experiment [5] were 20 and 2000, respectively. The EC50 in experiment [4] stood at 4.5 µM; in the experiment with MRC5 it was 42 µM.
`COc1cccc(OC)c1C(=O)Nc1c[nH]nc1C(=O)NC1CCC1`: the values for the half-inhibitory concentration (IC50) (in experiment [1]; against CDK2/Cyclin A2; in experiment [3]) were 0.008 µM, 2.4 µM and 0.08 µM, respectively. The values for the Ratio IC50 in experiment [2] and in experiment [5] were 10 and 300, respectively. The concentration for a half-maximal effect (EC50) in experiment [4] was 12 µM; in the experiment with MRC5, > 50 µM.
For `COCCNC(=O)c1n[nH]cc1NC(=O)c1c(OC)cccc1OC`, the results for the 50% inhibitory concentration (IC50) (in experiment [1]; against CDK2/Cyclin A2; in experiment [3]) were 0.034 µM, > 10 µM and 0.3 µM, respectively. Also, the Ratio IC50 is 8.8 in experiment [2] and > 290 in experiment [5]. Moreover, the values for the half-maximal effective concentration (EC50) (in experiment [4]; with MRC5) were 43 µM and > 50 µM, respectively.
As for `COC(=O)c1n[nH]cc1NC(=O)c1c(OC)cccc1OC`, the half-inhibitory concentration (IC50) in experiment [1] was 0.52 µM; at CDK2/Cyclin A2 it was > 10 µM; in experiment [3], 4.5 µM. Moreover, the Ratio IC50 is 8.7 in experiment [2] and > 19 in experiment [5]. For the same molecule, the EC50 (in experiment [4]; in the experiment on MRC5) was > 50 µM in each case.
In the case of `CO[C@H]1CC[C@H](NC(=O)c2n[nH]cc2NC(=O)c2ncoc2-c2ccccc2)CC1`, the IC50 in experiment [1] turned out to be 0.92 µM; against CDK2/Cyclin A2 it was 22 µM; in experiment [3], 0.005 µM. Besides, the Ratio IC50 in experiment [2] was found to be 0.0058; in experiment [5] it was 24. For the same molecule, the EC50 is > 50 µM in experiment [4] and 28 µM with MRC5.
As for `COc1cccc(OC)c1C(=O)Nc1c[nH]nc1C(=O)NC1CCN(C(=O)OC(C)(C)C)CC1`, the values for the IC50 (in experiment [1]; against CDK2/Cyclin A2; in experiment [3]) were 0.006 µM, 4.7 µM and 0.14 µM, respectively. The results for the Ratio IC50 in experiment [2] and in experiment [5] were 23 and 780, respectively. Moreover, the half-maximal effective concentration (EC50) was 12 µM in experiment [4] and > 50 µM in the experiment on MRC5.
Regarding `COc1cccc(OC)c1C(=O)Nc1c[nH]nc1C(=O)NCCCN(C)C`, the IC50 in experiment [1] is 0.33 µM; on CDK2/Cyclin A2, > 10 µM; in experiment [3], 0.47 µM. Moreover, the Ratio IC50 in experiment [2] is 1.4; in experiment [5], > 30. Besides, the EC50 (in experiment [4]; in the experiment with MRC5) was > 50 µM in each case.
For `COc1cccc(OC)c1C(=O)Nc1c[nH]nc1C(=O)NCCN1CCOCC1`, the 50% inhibitory concentration (IC50) in experiment [1] is 0.054 µM; against CDK2/Cyclin A2, > 10 µM; in experiment [3], 0.63 µM. The values for the Ratio IC50 in experiment [2] and in experiment [5] were 12 and > 190, respectively. Moreover, the EC50 (in experiment [4]; with MRC5) was > 50 µM in each case.
Turning to `COc1cccc(OC)c1C(=O)Nc1c[nH]nc1C(=O)Nc1ccncc1`, the half-inhibitory concentration (IC50) was found to be 0.004 µM in experiment [1], 1.3 µM against CDK2/Cyclin A2 and 0.12 µM in experiment [3]. In addition, the Ratio IC50 in experiment [2] stood at 30; in experiment [5] it was 330. In addition, the EC50 in experiment [4] was 8.2 µM; in the experiment with MRC5, > 50 µM.
With `CO[C@H]1CC[C@H](NC(=O)c2n[nH]cc2NC(=O)C2CCC(F)(F)CC2)CC1`, the IC50 turned out to be 0.5 µM in experiment [1], 1 µM against CDK2/Cyclin A2 and 0.008 µM in experiment [3]. Further, the Ratio IC50 came out at 0.16 in experiment [2] and 2 in experiment [5]. Further, the 50% effective concentration (EC50) in experiment [4] was 16 µM; in the experiment with MRC5, > 50 µM.
For `COc1cccc(OC)c1C(=O)Nc1c[nH]nc1C(=O)NCCN1CCCC1`, the figures for the IC50 (in experiment [1]; at CDK2/Cyclin A2; in experiment [3]) were 0.32 µM, > 10 µM and 0.66 µM, respectively. The Ratio IC50 is 2.1 in experiment [2] and > 31 in experiment [5]. For the same molecule, the concentration giving a half-maximal response (EC50) (in experiment [4]; in the experiment on MRC5) was > 50 µM in each case.
Turning to `COc1cccc(OC)c1C(=O)Nc1c[nH]nc1C(=O)NCc1ccccn1`, the half-inhibitory concentration (IC50) in experiment [1] was 0.015 µM; on CDK2/Cyclin A2 it was > 10 µM; in experiment [3], 0.32 µM. Besides, the Ratio IC50 is 21 in experiment [2] and > 670 in experiment [5]. Moreover, the values for the EC50 (in experiment [4]; in the experiment on MRC5) were 20 µM and > 50 µM, respectively.
For `CO[C@H]1CC[C@H](NC(=O)c2n[nH]cc2NC(=O)Cc2c(Cl)cccc2Cl)CC1`, the IC50 was determined as 0.23 µM in experiment [1], 0.29 µM at CDK2/Cyclin A2 and 0.2 µM in experiment [3]. Further, the values for the Ratio IC50 in experiment [2] and in experiment [5] were 0.87 and 1.3, respectively. The half-maximal effective concentration (EC50) came to 7.3 µM in experiment [4] and 3.1 µM in the experiment with MRC5.
For the molecule `COc1ccccc1CC(=O)Nc1c[nH]nc1C(=O)N[C@H]1CC[C@H](OC)CC1`, the IC50 in experiment [1] stood at 0.5 µM; against CDK2/Cyclin A2 it was 0.85 µM; in experiment [3], 0.21 µM. Moreover, the figures for the Ratio IC50 in experiment [2] and in experiment [5] were 0.42 and 1.7, respectively. Besides, the values for the 50% effective concentration (EC50) (in experiment [4]; with MRC5) were 22 µM and 40 µM, respectively.
Regarding `COc1cccc(OC)c1C(=O)Nc1c[nH]nc1C(=O)N[C@H]1CC[C@H](O)CC1`, the half-inhibitory concentration (IC50) in experiment [1] came to 0.002 µM; at CDK2/Cyclin A2, 1.6 µM; in experiment [3] it was 0.07 µM. Further, the Ratio IC50 in experiment [2] was 35; in experiment [5] it was 800. Also, the concentration for a half-maximal effect (EC50) turned out to be 6.4 µM in experiment [4] and 34 µM with MRC5.
For `COc1cccc(OC)c1C(=O)Nc1c[nH]nc1C(=O)Nc1ccccc1`, the concentration for half-maximal inhibition (IC50) in experiment [1] worked out at 0.006 µM; at CDK2/Cyclin A2, 4.3 µM; in experiment [3] it was 0.07 µM. For the same molecule, the Ratio IC50 in experiment [2] was 12; in experiment [5], 720. The concentration for a half-maximal effect (EC50) is 11.5 µM in experiment [4] and > 50 µM with MRC5.
